Measurements reported in ChEMBL document CHEMBL1123007, “New antiarrhythmic agents. N-aryl-8-pyrrolizidinealkanamides” (J Med Chem, 1985).
Activity calls are given as the source filed them. No cut-off for these calls is given here.

What was measured:
[1] = Potency of the drug was evaluated by comparison with Lidocain; potency = ED50 of Lidocaine /ED50 of compound.; format: functional
[2] = Ratio of LD50 to ED50 evaluated for its antiarrhythmic potency; format: functional, Heart
Mus musculus [3] = experiment: Antiarrhythmic activity evaluated in mouse after subcutaneous administration; format: functional; conditions: Heart, sc
Procedure, shortened: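 Male DDY mice (18-22 g), groups of 10, dosed s.c. at 0.1 mL/10 g body weight, three to four doses per compound. ED50 (dose protecting 50% from fibrillation) by Litchfield-Wilcoxon, with 95% confidence limits.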

[4] = Potency of the drug was evaluated by comparison with Lidocain; potency = ED50 of Lidocaine /ED50 of compound; format: functional
Mus musculus [5] = experiment: Antiarrhythmic activity evaluated in mouse after subcutaneous administration; No effect; format: functional, organism-based; conditions: Heart
[6] = Acute toxicity was determined in mice; format: organism-based; conditions: mouse, in vivo

Compound	Potency [1]	Ratio [2]	other results
CCc1cccc(CC)c1NC(=O)CC12CCCN1CCC2	1.41	9.93	–
COc1ccc(NC(=O)CC23CCCN2CCC3)cc1	0.6	4.8	–
COc1ccc(OC)c(NC(=O)CC23CCCN2CCC3)c1	0.44	2.26	–
Nc1ccccc1NC(=O)CC12CCCN1CCC2	–	6.33	ED50 (Mus musculus [3]): 100 mg/kg; Potency [4]: 0.9
Cc1ccccc1NC(=O)CC12CCCN1CCC2	–	–	ED40 (Mus musculus [3]): 100 mg/kg
Cc1cccc(C)c1NC(=O)CC12CCCN1CCC2	1.51	–	–
COc1cccc(NC(=O)CC23CCCN2CCC3)c1	–	–	ED40 (Mus musculus [3]): 100 mg/kg
O=C(CC12CCCN1CCC2)Nc1ccccc1	–	–	ED50 (Mus musculus [5]): inactive
Cc1cc(C)c(NC(=O)CC23CCCN2CCC3)c(C)c1	1.22	9.09	–
CCN(CC)CC(=O)Nc1c(C)cccc1C [LIDOCAINE]	1	–	ED50 (Mus musculus [3]): 29 mg/kg
Cc1cccc(NC(=O)CC23CCCN2CCC3)c1C	0.56	7.33	–
Cc1cccc(C)c1NC(=O)C12CCCN1CCC2	–	–	ED20 (Mus musculus [3]): 100 mg/kg; LD50 [6]: 603 mg/kg
Cc1ccc(NC(=O)CC23CCCN2CCC3)cc1	–	–	ED20 (Mus musculus [3]): 100 mg/kg
Nc1ccc(NC(=O)CC23CCCN2CCC3)cc1	–	–	LD50 [6]: 12 mg/kg
O=C(CC12CCCN1CCC2)Nc1c(Cl)cccc1Cl	–	–	ED20 (Mus musculus [3]): 100 mg/kg
Cc1cc(C)cc(NC(=O)CC23CCCN2CCC3)c1	0.69	6.83	–
O=C(CC12CCCN1CCC2)Nc1ccccc1Cl	–	–	ED20 (Mus musculus [3]): 100 mg/kg
Cc1ccc(NC(=O)CC23CCCN2CCC3)cc1C	0.47	7.36	–
O=C(CC12CCCN1CCC2)Nc1ccccc1Br	0.76	7.54	–
COc1ccccc1NC(=O)CC12CCCN1CCC2	–	–	ED40 (Mus musculus [3]): 100 mg/kg
Cc1ccc(C)c(NC(=O)CC23CCCN2CCC3)c1	0.5	5.56	–
